Each block holds one molecule with its values, some of them ahead of it.
How the values were obtained:
[1] = molecular target: T1, Receptor-interacting serine/threonine-protein kinase 2 (Homo sapiens, UniProt O43353); assay: Inhibition of RIP2 (unknown origin) by biochemical assay
[2] = molecular target: Vascular endothelial growth factor receptor 2 (Homo sapiens, UniProt P35968); assay: Inhibition of VEGFR2 (unknown origin)
[3] = molecular target: Epidermal growth factor receptor (Homo sapiens, UniProt P00533); assay: Inhibition of EGFR (unknown origin)
TGF-beta receptor type-1 = molecular target: T2, TGF-beta receptor type-1 (Homo sapiens, UniProt P36897); assay: Inhibition of ALK5 (unknown origin)
T2 sequence (P36897 whole entry): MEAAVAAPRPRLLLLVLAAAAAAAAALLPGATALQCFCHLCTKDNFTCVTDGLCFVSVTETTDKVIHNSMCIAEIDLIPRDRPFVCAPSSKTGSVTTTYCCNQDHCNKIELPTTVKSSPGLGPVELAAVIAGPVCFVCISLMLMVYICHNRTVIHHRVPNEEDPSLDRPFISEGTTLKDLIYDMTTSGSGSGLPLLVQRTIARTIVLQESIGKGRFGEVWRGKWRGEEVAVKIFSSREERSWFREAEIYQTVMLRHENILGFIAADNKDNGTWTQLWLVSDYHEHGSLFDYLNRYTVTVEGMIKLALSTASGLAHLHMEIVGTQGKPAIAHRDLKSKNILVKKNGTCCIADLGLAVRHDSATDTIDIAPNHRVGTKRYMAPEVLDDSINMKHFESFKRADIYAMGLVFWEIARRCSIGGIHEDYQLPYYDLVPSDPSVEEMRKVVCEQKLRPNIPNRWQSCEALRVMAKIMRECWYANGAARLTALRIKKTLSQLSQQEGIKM

[4] = molecular target: T1, Receptor-interacting serine/threonine-protein kinase 2; assay: Inhibition of RIP2 (unknown origin)
[5] = molecular target: T1, Receptor-interacting serine/threonine-protein kinase 2; assay: Relative binding affinity to RIP2 (unknown origin) by affinity selection mass spectrometry analysis
Summary of the method: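 Test material was freed from the DNA headpiece by cleaving the tetrahydropyranyl linker with 0.1% formic acid at 60 °C for 1 h. The released compound was then tested by affinity selection mass spectrometry, and binding was expressed as relative binding affinity (%RBA).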

[6] = molecular target: T1, Receptor-interacting serine/threonine-protein kinase 2; assay: Inhibition of RIP2 (unknown origin) by fluorescence polarization based binding assay

T1 sequence (O43353 whole entry): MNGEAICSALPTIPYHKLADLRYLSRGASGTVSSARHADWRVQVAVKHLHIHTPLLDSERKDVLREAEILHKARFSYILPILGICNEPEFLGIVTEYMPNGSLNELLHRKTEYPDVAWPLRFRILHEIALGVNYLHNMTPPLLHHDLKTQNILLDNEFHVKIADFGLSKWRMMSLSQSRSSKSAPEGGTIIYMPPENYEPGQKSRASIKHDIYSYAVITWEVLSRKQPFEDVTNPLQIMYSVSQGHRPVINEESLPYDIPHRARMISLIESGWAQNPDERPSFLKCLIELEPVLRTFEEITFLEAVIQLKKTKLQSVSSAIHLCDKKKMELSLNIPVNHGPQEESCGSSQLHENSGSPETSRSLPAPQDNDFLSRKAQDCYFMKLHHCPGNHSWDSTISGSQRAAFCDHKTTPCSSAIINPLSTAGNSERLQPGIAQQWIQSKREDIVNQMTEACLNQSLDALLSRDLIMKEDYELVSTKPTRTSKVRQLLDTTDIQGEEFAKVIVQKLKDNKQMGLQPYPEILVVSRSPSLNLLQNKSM
Sequence of Vascular endothelial growth factor receptor 2 (P35968 whole entry): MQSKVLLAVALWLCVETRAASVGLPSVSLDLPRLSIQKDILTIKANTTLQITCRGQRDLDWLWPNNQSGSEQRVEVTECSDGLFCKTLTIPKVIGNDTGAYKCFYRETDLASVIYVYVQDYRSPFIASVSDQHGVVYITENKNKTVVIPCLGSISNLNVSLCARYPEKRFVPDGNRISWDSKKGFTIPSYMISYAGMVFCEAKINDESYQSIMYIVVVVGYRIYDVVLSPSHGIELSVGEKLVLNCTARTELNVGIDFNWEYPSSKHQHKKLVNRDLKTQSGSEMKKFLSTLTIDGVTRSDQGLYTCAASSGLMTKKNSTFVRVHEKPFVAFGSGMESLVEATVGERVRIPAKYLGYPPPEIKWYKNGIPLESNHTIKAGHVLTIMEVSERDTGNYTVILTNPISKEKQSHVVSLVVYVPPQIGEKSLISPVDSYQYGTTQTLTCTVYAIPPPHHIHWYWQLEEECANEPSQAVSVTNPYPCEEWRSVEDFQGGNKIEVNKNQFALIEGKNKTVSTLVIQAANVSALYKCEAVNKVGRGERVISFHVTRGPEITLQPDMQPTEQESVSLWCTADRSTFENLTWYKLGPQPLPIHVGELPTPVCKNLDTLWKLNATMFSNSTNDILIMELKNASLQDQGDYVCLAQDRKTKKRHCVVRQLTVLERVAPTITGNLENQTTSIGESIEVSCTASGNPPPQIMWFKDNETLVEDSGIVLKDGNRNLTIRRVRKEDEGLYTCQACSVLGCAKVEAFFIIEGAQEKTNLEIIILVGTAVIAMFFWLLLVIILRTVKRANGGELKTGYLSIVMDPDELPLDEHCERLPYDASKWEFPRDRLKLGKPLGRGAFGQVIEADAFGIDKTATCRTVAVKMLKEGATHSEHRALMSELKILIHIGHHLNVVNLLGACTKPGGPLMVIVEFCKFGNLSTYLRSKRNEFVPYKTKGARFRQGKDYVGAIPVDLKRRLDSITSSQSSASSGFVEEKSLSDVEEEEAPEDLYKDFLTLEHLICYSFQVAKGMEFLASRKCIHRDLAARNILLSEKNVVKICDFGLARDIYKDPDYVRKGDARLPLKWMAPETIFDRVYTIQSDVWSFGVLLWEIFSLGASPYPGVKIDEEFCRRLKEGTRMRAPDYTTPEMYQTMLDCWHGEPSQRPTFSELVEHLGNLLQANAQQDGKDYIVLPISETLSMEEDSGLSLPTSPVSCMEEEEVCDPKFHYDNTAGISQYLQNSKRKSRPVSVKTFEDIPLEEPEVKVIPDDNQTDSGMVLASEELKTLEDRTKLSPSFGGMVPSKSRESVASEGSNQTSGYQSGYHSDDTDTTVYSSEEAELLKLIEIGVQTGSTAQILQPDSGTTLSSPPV
Sequence of Epidermal growth factor receptor (P00533 whole entry): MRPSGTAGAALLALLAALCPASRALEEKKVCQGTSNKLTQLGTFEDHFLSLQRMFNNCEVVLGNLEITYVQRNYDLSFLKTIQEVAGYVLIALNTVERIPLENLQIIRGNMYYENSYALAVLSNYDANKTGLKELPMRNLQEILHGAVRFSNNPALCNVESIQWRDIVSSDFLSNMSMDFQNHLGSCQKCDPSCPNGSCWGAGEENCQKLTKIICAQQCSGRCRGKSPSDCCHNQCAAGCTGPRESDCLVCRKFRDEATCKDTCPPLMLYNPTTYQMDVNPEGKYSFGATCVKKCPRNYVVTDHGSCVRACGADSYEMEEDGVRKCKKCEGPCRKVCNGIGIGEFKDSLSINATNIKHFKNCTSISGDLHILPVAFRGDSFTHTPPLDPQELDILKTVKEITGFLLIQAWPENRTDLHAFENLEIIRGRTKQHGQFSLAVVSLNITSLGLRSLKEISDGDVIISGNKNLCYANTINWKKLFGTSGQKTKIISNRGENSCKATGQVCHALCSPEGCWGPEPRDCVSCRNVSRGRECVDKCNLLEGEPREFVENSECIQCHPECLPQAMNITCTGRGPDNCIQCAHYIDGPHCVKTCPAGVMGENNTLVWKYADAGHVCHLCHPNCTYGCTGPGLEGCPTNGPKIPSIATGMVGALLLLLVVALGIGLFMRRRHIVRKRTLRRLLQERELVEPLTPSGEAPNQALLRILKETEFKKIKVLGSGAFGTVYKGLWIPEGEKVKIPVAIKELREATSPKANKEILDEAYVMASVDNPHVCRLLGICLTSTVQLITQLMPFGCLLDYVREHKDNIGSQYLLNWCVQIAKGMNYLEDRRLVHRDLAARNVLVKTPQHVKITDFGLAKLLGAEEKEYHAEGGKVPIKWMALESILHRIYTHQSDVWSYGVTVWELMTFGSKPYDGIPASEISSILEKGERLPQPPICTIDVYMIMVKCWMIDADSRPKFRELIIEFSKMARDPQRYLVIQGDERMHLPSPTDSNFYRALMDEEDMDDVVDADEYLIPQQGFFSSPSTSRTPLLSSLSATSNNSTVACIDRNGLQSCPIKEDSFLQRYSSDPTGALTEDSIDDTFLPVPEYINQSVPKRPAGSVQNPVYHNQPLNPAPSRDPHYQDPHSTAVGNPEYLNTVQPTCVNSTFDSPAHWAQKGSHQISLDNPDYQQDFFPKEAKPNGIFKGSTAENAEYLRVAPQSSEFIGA

IC50 [1]: 6 nM
SMILES: COCCNC(=O)c1cc(CNc2ccc(Cl)c(O)c2)cc(-c2ccc3c(Nc4ccc(Cl)c(O)c4)ccnc3c2)c1

IC50 [2]: 16 nM | IC50 [3]: 2500 nM | IC50 (TGF-beta receptor type-1): 2500 nM | IC50 [4]: 16 nM
SMILES: c1ccc(-c2ccc3c(Nc4ccc5scnc5c4)ccnc3c2)cc1

IC50 [2]: < 1 nM | IC50 [3]: 100 nM | IC50 (TGF-beta receptor type-1): 79 nM | IC50 [4]: 6 nM
SMILES: Oc1cc(Nc2ccnc3cc(-c4ccccc4)ccc23)ccc1Cl

RBA [5]: 30%
SMILES: COCCn1c(-c2cnc(-c3ccc(Cl)cc3)[nH]2)nc2cc(C(=O)NCCO)ccc21

RBA [5]: 58%
SMILES: NC(=O)c1cc(CNc2ccc3scnc3c2)cc(-c2ccc3c(Nc4ccc5scnc5c4)ccnc3c2)c1

RBA [5]: 70%
SMILES: NC(=O)c1cc(C=O)cc(-c2ccc3c(Nc4ccc5scnc5c4)ccnc3c2)c1

IC50 [6]: > 50 µM
SMILES: COCCNC(=O)c1cc(CNc2ccc(Cl)c(O)c2)cc(-c2ccc3c(Cl)ccnc3c2)c1

Source: ChEMBL document CHEMBL4828713, “DNA-Encoded Library Hit Confirmation: Bridging the Gap Between On-DNA and Off-DNA Chemistry” (ACS Med Chem Lett, 2021)
